# What was measured:
# [1] = target: T1, Sterol O-acyltransferase 1 (Rattus norvegicus) (UniProt O70536); test: In vitro percentage inhibition against ACAT derived from rat adrenals; settings: concentration not given here
# T1 sequence (whole entry): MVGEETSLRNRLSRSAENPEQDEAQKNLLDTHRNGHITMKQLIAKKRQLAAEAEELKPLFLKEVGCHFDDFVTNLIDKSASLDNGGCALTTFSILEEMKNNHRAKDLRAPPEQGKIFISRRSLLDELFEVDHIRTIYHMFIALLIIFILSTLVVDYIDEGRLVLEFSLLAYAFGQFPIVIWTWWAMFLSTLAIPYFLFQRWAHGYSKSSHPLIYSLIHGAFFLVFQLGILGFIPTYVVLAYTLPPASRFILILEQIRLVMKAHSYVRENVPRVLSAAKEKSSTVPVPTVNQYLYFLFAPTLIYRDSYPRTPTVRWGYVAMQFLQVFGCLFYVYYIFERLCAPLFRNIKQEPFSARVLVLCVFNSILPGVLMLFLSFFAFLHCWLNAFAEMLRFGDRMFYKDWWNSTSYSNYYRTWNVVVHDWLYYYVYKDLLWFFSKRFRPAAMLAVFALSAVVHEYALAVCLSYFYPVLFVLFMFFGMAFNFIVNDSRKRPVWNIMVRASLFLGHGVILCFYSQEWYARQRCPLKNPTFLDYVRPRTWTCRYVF
# Method in brief: (§1)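 Rat adrenal 1000g supernatant (microsomal ACAT) in 0.2 M KH2PO4 pH 7.4 with BSA; test compound at final 5.2 µg/mL, preincubated 37 °C 10 min; [14C]oleoyl-CoA (0.4 µCi) added, 37 °C 30 min. Cholesteryl ester separated by TLC, scintillation counted; mean percent inhibition against compound-free control.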
# [2] = target: T2, Sterol O-acyltransferase 1 (Rattus norvegicus, UniProt O70536); test: In vitro inhibitory concentration against ACAT derived from rat adrenals
# T2 sequence (O70536 whole entry): T1 sequence (whole entry)
# Method in brief: (§2)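 Rat adrenal homogenate in 0.2 M KH2PO4 buffer pH 7.4, 1000g supernatant (microsomal fraction) as enzyme; preincubated with BSA and test compound at graded concentrations, 37 °C 10 min, then [14C]oleoyl-CoA 0.4 µCi, 37 °C 30 min. Lipids extracted, cholesteryl ester isolated by TLC and counted. Triplicate tubes per concentration; IC50 by linear regression of means.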
# [3] = target: T1, Sterol O-acyltransferase 1 (Rattus norvegicus); test: Liver hypolipidemic activity in rats; format: functional
# Method in brief: (§3)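 Male CD-1 Sprague-Dawley rats, 140–150 g, fed 1% cholesterol/0.5% cholic acid diet with compound admixed at 0.01% (about 10 mg/kg/day) for 7 days. Serum and liver cholesterol measured by Technicon autoanalyzer methods; expressed as percent of control.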
# [4] = target: T1, Sterol O-acyltransferase 1 (Rattus norvegicus); test: Serum hypolipidemic activity in rats; format: functional; method in brief: as §3
# [5] = target: T1, Sterol O-acyltransferase 1 (Rattus norvegicus); test: (§4) In vitro percentage inhibition against acyl coenzyme A:cholesterol acyltransferase derived from rat adrenals; design: concentration or dose not given beside the values; settings: concentration not given here; method in brief: as §1
# [6] = target: T2, Sterol O-acyltransferase 1; test: In vitro inhibitory concentration against acyl coenzyme A:cholesterol acyltransferase derived from rat adrenals; method in brief: as §2
# Oryctolagus cuniculus [7] = test: Compound was evaluated for rabbit serum cholesterol level at dose 11 mg/kg per day on day 7; format: functional
# Method in brief: (§5)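 Male New Zealand rabbits (2.5–3.0 kg) on rabbit pellets with 0.4% cholesterol and peanut oil for one week, then bled and grouped by plasma sterol. Drug mixed in diet (6% peanut oil) at 0.25, 0.075 or 0.025% for five weeks, about 109.6, 34.5 or 11.2 mg/kg/day. Dietary cholesterol adjusted weekly (0.30–0.35%). Aortic balloon denudation on day 7 of dosing.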
# Oryctolagus cuniculus [8] = test: Compound was evaluated for rabbit serum cholesterol level at dose 110 mg/kg per day on day 0; format: functional; method in brief: as §5
# Oryctolagus cuniculus [9] = test: Compound was evaluated for rabbit serum cholesterol level at dose 110 mg/kg per day on day 35; format: functional; method in brief: as §5
# Oryctolagus cuniculus [10] = test: Compound was evaluated for rabbit serum cholesterol level at dose 110 mg/kg per day on day 7; format: functional; method in brief: as §5
# Oryctolagus cuniculus [11] = test: Compound was evaluated for rabbit serum cholesterol level at dose 35 mg/kg per day on day 21; format: functional; method in brief: as §5
# Oryctolagus cuniculus [12] = test: Compound was evaluated for rabbit serum cholesterol level at dose 35 mg/kg per day on day 35; format: functional; method in brief: as §5
# Oryctolagus cuniculus [13] = test: Compound was evaluated for rabbit serum cholesterol level at dose 35 mg/kg per day on day 7; format: functional; method in brief: as §5
# Oryctolagus cuniculus [14] = test: Compound was evaluated for rabbit serum cholesterol levels for a dose of 110 mg/kg per day on day 21; format: functional; method in brief: as §5
# Oryctolagus cuniculus [15] = test: Compound was evaluated for rabbit serum cholesterol level at dose 11 mg/kg per day on day 0; format: functional; method in brief: as §5
# Oryctolagus cuniculus [16] = test: Compound was evaluated for rabbit serum cholesterol level at dose 11 mg/kg per day on day 21; format: functional; method in brief: as §5
# Oryctolagus cuniculus [17] = test: Compound was evaluated for rabbit serum cholesterol level at dose 11 mg/kg per day on day 35; format: functional; method in brief: as §5
# Oryctolagus cuniculus [18] = test: Compound was evaluated for rabbit serum cholesterol level at dose 35 mg/kg per day on day 0; format: functional; method in brief: as §5
# [19] = target: T1, Sterol O-acyltransferase 1 (Rattus norvegicus); test: In vitro percentage inhibition againstAcyl coenzyme A:cholesterol acyltransferase derived from rat adrenals; settings: concentration not given here; method in brief: as §1
# [20] = target: T1, Sterol O-acyltransferase 1 (Rattus norvegicus); test: In vitro percentage inhibition against Acyl coenzyme A:cholesterol acyltransferase derived from rat adrenals; settings: concentration not given here
# [21] = target: T1, Sterol O-acyltransferase 1 (Rattus norvegicus); test: In vitro percentage inhibition against Acyl coenzyme A:cholesterol acyltransferase derived from rat adrenals; design: concentration or dose not given beside the values; settings: concentration not given here; method in brief: as §1
# [22] = target: T2, Sterol O-acyltransferase 1; test: In vitro inhibitory concentration against Acyl coenzyme A:cholesterol acyltransferase derived from rat adrenals; method in brief: as §2
# [23] = target: T1, Sterol O-acyltransferase 1 (Rattus norvegicus); test: as §4; settings: concentration not given here
# Method in brief: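 Rat adrenals homogenized in 0.2 M KH2PO4 (pH 7.4), spun at 1000g for 15 min at 5 °C; supernatant used as enzyme. Preincubated with BSA and test compound (final 5.2 µg/mL) at 37 °C for 10 min, then [14C]oleoyl-CoA (0.4 µCi) added for 30 min at 37 °C. Cholesteryl ester isolated by TLC and counted. Mean percent inhibition versus control without compound.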
SMILES,IC50 [2],LS [3],SS [4],inhibition [21],IC50 [22],other results
CCCCN(C(=O)Nc1ccc(C)cc1C)c1ccccc1,21400 nM,107%,99%,–,–,inhibition [1]: 70%
CCCCN(Cc1ccccc1)C(=O)Nc1ccc(C)cc1C,–,75%,70%,–,–,inhibition [5]: 91%; IC50 [6]: 4800 nM; SC (Oryctolagus cuniculus [7]): 340 mg/dL; SC (Oryctolagus cuniculus [8]): 278 mg/dL; SC (Oryctolagus cuniculus [9]): 405 mg/dL; SC (Oryctolagus cuniculus [10]): 230 mg/dL; SC (Oryctolagus cuniculus [11]): 357 mg/dL; SC (Oryctolagus cuniculus [12]): 488 mg/dL; SC (Oryctolagus cuniculus [13]): 255 mg/dL; SC (Oryctolagus cuniculus [14]): 343 mg/dL; SC (Oryctolagus cuniculus [15]): 307 mg/dL; SC (Oryctolagus cuniculus [16]): 556 mg/dL; SC (Oryctolagus cuniculus [17]): 722 mg/dL; SC (Oryctolagus cuniculus [18]): 270 mg/dL
CCCCCN(CCCCC)C(=O)Nc1ccc(C)cc1C,952 nM,49%,82%,–,–,inhibition [1]: 90%
O=C(Nc1ccc([N+](=O)[O-])cc1)N(Cc1ccccc1)Cc1ccccc1,–,–,–,–,–,inhibition [19]: 52%
CCCCCCCN(Cc1cccs1)C(=O)Nc1cc(C)c(C)cc1C,1450 nM,25%,54%,–,–,–
CCCCCCCN(Cc1ccco1)C(=O)Nc1cc(C)c(C)cc1C,–,38%,44%,–,–,inhibition [20]: 94%
Cc1cc(Cl)ccc1NC(=O)N(Cc1ccccc1)Cc1ccccc1,–,26%,53%,63%,3370 nM,–
CCCCCCCCCCN(CCCCCCCCCC)C(=O)Nc1ccc(C)cc1C,–,66%,71%,64%,630 nM,–
CCCCN(CCCC)C(=O)Nc1ccc(OCC)cc1,–,–,–,–,–,inhibition [23]: 79%
CCCCCCCN(CCCCCCC)C(=O)Nc1ccc(C)cc1C,–,15%,65%,91%,721 nM,–
